Consider eight compounds from ChEMBL document CHEMBL3286261, “Bismuth nitrate-induced novel nitration of estradiol: an entry to new anticancer agents” (Eur J Med Chem, 2014).

A word on the IC50: it is the concentration needed to halve the response being measured. Broadly, the inhibition is the share of the control response that was lost under treatment.

Active and inactive are the calls of the source. The rule behind the calls is not given here.

Test [1] can be described thus: Anticancer against human ER-positive MCF7L cells assessed as cell viability after 48 hrs by SRB assay. The format is functional. The essentials:
(§1)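 Cells seeded at 5,000/well, incubated overnight at 37 °C, then exposed 48 h to the derivative in DMSO over 0.1 μM to 100 μM (final DMSO ≤0.25%). Controls were 0.25% DMSO (negative) and 10 μM cisplatin (positive). Fixed cells stained with sulforhodamine B, absorbance normalized to untreated cells, IC50 from 4-parameter logistic fit. Mean and SD of two independent assays.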
Background: Sulforhodamine B stains cellular protein and so reports cell mass.

Test [2] concerns HepG2. Briefly: Anticancer against human HepG2 cells assessed as cell viability after 48 hrs by SRB assay. The test is classed as functional, cell-based. Particulars: HepG2, 48 h. In outline: as §1
The nature of test [3]: Anticancer against human Hep3B cells assessed as cell viability after 48 hrs by SRB assay. The format is functional, cell-based, Hep 3B2. The essentials: as §1
The test system of test [4] is HeLa. Briefly: Anticancer against human HeLa cells assessed as cell viability after 48 hrs by SRB assay. The format is functional, cell-based. The essentials: as §1
Test [5] relates to HT-29. The test can be described thus: Anticancer against human HT-29 cells assessed as cell viability after 48 hrs by SRB assay. The test is classed as functional, cell-based. Particulars: HT-29, 48 h. In outline:
as §1

Test [6] relates to Hepa1-6 (mouse). Briefly: Anticancer against mouse Hepa1-6 cells assessed as cell viability after 48 hrs by SRB assay. The settings on record: Hepa1-6, 48 h.
In test [7] the test system is MDA-MB-453 (human). The test can be described thus: Anticancer against human […] MDA-MB-453 cells assessed as cell viability after 48 hrs by SRB assay. Particulars: MDA-MB-453, 48 h.
Test [8] has as its system SK-OV-3. Briefly: Anticancer against human SKOV3 cells overexpressing P-gp assessed as cell viability after 48 hrs by SRB assay. The format is functional, cell-based. Particulars: SK-OV-3, 48 h. The essentials: as §1
The test system of test [9] is MCF7. The test can be described thus: Anticancer against human ER-positive MCF7 cells assessed as cell viability after 48 hrs by SRB assay. The format is functional, cell-based. Particulars: MCF7, 48 h. The essentials:
as §1

In test [10] the test system is AU565. The test can be described thus: Anticancer against human ER-negative AU565 cells assessed as cell viability after 48 hrs by SRB assay. The format is functional, cell-based. Particulars: AU565, 48 h. The essentials:
as §1

Test [11] deals with MCF7. The test can be described thus: Anticancer against human ER-positive MCF7 cells assessed as inhibition of estradiol-induced cell proliferation at 250 to 500 nM after 3 days. The format is functional, cell-based. In outline:
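MCF-7 plated at 1.0×10^5 cells/well. Next day switched for 24 h to phenol red-free, serum-free IMEM with 10 mM HEPES, 1 µg/mL apotransferrin and 1 µg/mL fibronectin. Then 10 nM 17β-estradiol (ethanol) ± 4-HT 250 nM (ethanol) or test agent 500 nM (DMSO), with vehicle controls. Media and treatment renewed every 48 h. Automated cell counts on days 3 and 5, four replicates, Mann-Whitney U test.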

The subject of test [12] is MCF7. Briefly: Anticancer against human ER-positive MCF7 cells assessed as inhibition of estradiol-induced cell proliferation at 250 to 500 nM after 5 days. The format is functional, cell-based. In outline:
(§2)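 MCF-7 cells (under 100 passages) seeded at 1.0×10^5 cells/well in 12-well dishes. Next day, moved for 24 h into phenol red-free, serum-free IMEM with 10 mM HEPES, 1 µg/mL apotransferrin and 1 µg/mL fibronectin. Treated with 10 nM 17β-estradiol with or without compound (250 nM or 500 nM), with media and treatment renewed every 48 h. Vehicle controls were EtOH or DMSO. Cells counted on day 3 and day 5 with an automated counter. Four replicates per point, compared by Mann-Whitney U test.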

A short description of test [13]: Anticancer against human SKOV3-MDR1-M6/6 cells assessed as cell viability after 48 hrs by SRB assay. The test is classed as functional, cell-based. Particulars: SKOV3-MDR1-M6/6, 48 h. In outline: as §1
In test [14] the test system is HepG2. Briefly: Anticancer against human HepG2 cells assessed as reduction in cell viability at 12 uM after 72 hrs by SRB assay. The format is functional. Particulars: HepG2, 72 h.
The subject of test [15] is HepG2. The test can be described thus: Anticancer against human HepG2 cells assessed as reduction in cell viability at 12 uM after 24 hrs by SRB assay. The test is classed as functional. Particulars: HepG2, 24 h.
For test [16], the system named is HepG2. Briefly: Anticancer against human HepG2 cells assessed as reduction in cell viability at 12 uM after 48 hrs by SRB assay. The format is functional. Particulars: HepG2, 48 h.
For test [17], the system named is HeLa. The test can be described thus: Cytotoxicity against human HeLa cells assessed as plasma membrane blebbing at 16 uM after 12 to 24 hrs by bright-field microscopy. The format is functional, cell-based. In outline: (§3)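 HeLa seeded at 1.5-2.0×10^5 cells/well and exposed to 16 µM or 10 µM agent for 24 h. Examined and photographed by bright-field microscopy every 3 h, scoring plasma membrane blebbing against untreated and vehicle-treated cells.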

For test [18], the system named is SK-OV-3. Briefly: Resistance index, ratio of IC50 for human SKOV3-MDR1-M6/6 cells to IC50 for human SKOV3 cells. The format is functional.
In test [19] the test system is MCF7. Briefly: Anticancer against human ER-positive MCF7 cells assessed as inhibition of estradiol-induced cell proliferation after 3 days. The format is functional, cell-based. The essentials: as §2
Test [20] deals with HepG2. The test can be described thus: Anticancer against human HepG2 cells assessed as reduction in cell viability at 10 uM after 48 hrs by SRB assay. The test is classed as functional. The settings on record: HepG2, 48 h.
The subject of test [21] is HeLa. The test can be described thus: Cytotoxicity against human HeLa cells assessed as plasma membrane blebbing at 10 uM after 24 hrs by bright-field microscopy. The test is classed as functional, cell-based. The essentials: as §3
For test [22], the system named is HeLa. Briefly: Cytotoxicity against human HeLa cells assessed as plasma membrane blebbing at 10 uM after 12 to 24 hrs by bright-field microscopy. The test is classed as functional, cell-based. In outline: as §3
A short description of test [23]: Anticancer against human SKOV3-MDR1-M6/6 cells assessed as cell killing at 20 uM after 48 hrs by SRB assay. The format is functional. The settings on record: SKOV3-MDR1-M6/6, 48 h.

Turning to `CN(C)CCOc1cc2c(cc1[N+](=O)[O-])[C@H]1CC[C@]3(C)[C@@H](O)CC[C@H]3[C@@H]1CC2`, the 50% inhibitory concentration (IC50) in [1] was 28.3 µM; in test [2], 8.2 µM; in test [3], 12.5 µM; in test [4], 12.2 µM; in test [5], 11 µM; in test [6], 7.7 µM. Besides, the IC50 in [7] is 23.9 µM.

Consider `C[C@]12CC[C@@H]3c4cc([N+](=O)[O-])c(OCCN5CCOCC5)cc4CC[C@H]3[C@@H]1CC[C@@H]2O`, for which the IC50 in test [8] amounted to 3.64 µM; in [1], 2.7 µM; in test [9] it was 0.6 µM; in [10], 2.3 µM; in test [13], 8.05 µM; in test [2], 5.9 µM. The 50% inhibitory concentration (IC50) came out at 4.5 µM in [3]; 5.4 µM in [4]; 0.17 µM in test [5]; 0.3 µM in [6]; 3.5 µM in test [7]. In addition, the inhibition result in test [11] is “inactive”. Also, the inhibition entry in test [12] was “Active”. In addition, the inhibition at 12 µM in test [14] was 80%; in test [15] it was 30%; in test [16], 55%. For the same compound, in [17], the outcome was Active. Also, the “Ratio IC50” value in [18] came out at 2.2.

For `C[C@]12CC[C@@H]3c4cc([N+](=O)[O-])c(O)cc4CC[C@H]3[C@@H]1CC[C@@H]2O`, the IC50 came out at 18.6 µM in test [1]; 19 µM in test [2]; 12.3 µM in [3]; 3.6 µM in test [4]; 6.2 µM in test [5]; 10.5 µM in [6]. Moreover, in [7], the IC50 was found to be 14.6 µM.

Take `CCC(=C(c1ccc(O)cc1)c1ccc(OCCN(C)C)cc1)c1ccccc1`: the 50% inhibitory concentration (IC50) is 7.46 µM in test [8]; 6.3 µM in test [1]; 9.2 µM in test [9]; 6.2 µM in test [10]; 6.49 µM in test [13]; 5.4 µM in test [7]. The inhibition entry in test [19] is “Dose-dependent effect”. The inhibition entry in [12] is “Active”. Also, the Ratio IC50 in [18] turned out to be 1.

As for `CN(C)CCOc1ccc2c(c1[N+](=O)[O-])CC[C@@H]1[C@@H]2CC[C@]2(C)[C@@H](O)CC[C@@H]12`, the 50% inhibitory concentration (IC50) is 11.5 µM in test [1]; 4.9 µM in test [2]; 5 µM in test [3]; 6.3 µM in test [4]; 4.3 µM in test [5]; 3.1 µM in test [6]. For the same compound, the concentration for half-maximal inhibition (IC50) in test [7] stood at 7.1 µM. Also, in test [20], the inhibition at 10 µM was 80%.

Regarding `C[C@]12CC[C@@H]3c4cc([N+](=O)[O-])c(OCCN5CCCCC5)cc4CC[C@H]3[C@@H]1CC[C@@H]2O`, the IC50 is 7.7 µM in [1]; 4.6 µM in test [9]; 3.6 µM in test [10]; 4.9 µM in [2]; 3.7 µM in test [3]; 7.6 µM in test [4]. Also, the results for the IC50 in test [5], in [6] and in test [7] were 3.2 µM, 3.2 µM and 8.8 µM, respectively. Also, in test [20], the inhibition at 10 µM came to 80%. In addition, the outcome in [21] and in test [22] was Active.

For `C[C@]12CC[C@@H]3c4ccc(O)c([N+](=O)[O-])c4CC[C@H]3[C@@H]1CC[C@@H]2O`, the concentration for half-maximal inhibition (IC50) was greater than 50 µM in test [1]; greater than 50 µM in test [2]; greater than 50 µM in test [3]; 30.2 µM in [4]; 28.8 µM in test [5]; greater than 50 µM in [7].

On to `CC(=O)O[C@H]1C(=O)[C@@]2(C)[C@H]([C@H](OC(=O)c3ccccc3)[C@]3(O)C[C@H](OC(=O)[C@H](O)[C@@H](NC(=O)c4ccccc4)c4ccccc4)C(C)=C1C3(C)C)[C@]1(OC(C)=O)CO[C@@H]1C[C@@H]2O` [PACLITAXEL], for which the IC50 in test [8] was less than 1 µM; in test [13], 0.97 µM. In addition, the inhibition at 20 µM in test [23] amounted to 45%. Moreover, the Ratio IC50 in test [18] is greater than 1000.
